The text below walks through data of ChEMBL document CHEMBL1817556, “Substituted lactam and cyclic azahemiacetals modulate Pseudomonas aeruginosa quorum sensing” (Bioorg Med Chem, 2011).

The target of assay [1] is 3-(3-hydroxydecanoyloxy)decanoate synthase (Pseudomonas aeruginosa (strain ATCC 15692 / PAO1 / 1C / PRS 101 / LMG12228)) (UniProt Q51559). Briefly: Modulation of Pseudomonas aeruginosa lacZ-fused rhlA expressed in Escherichia coli DH5alpha co-expressing Ptac-rhlR assessed as C4-AHL-induced effect at 0.58 mM after 4 hrs by beta-galactosidase assay relative to control. The essentials:
(§1)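 E. coli DH5α carrying pECP61.5 (Ptac-rhlR, PrhlA-lacZ), grown overnight in LB with ampicillin 100 μg/ml and diluted to OD600 0.150. At OD600 1.0, 1 mM IPTG, 2 μM C4-HSL and compound or DMSO were added. Cultures were shaken 4 h at 37 °C, then β-galactosidase was read in Miller units. Activity is % of solvent sample, from triplicates per biological replicate, with at least two repeats.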

For assay [2], the target named is T1, Acyl-homoserine-lactone synthase (Pseudomonas aeruginosa (strain ATCC 15692 / PAO1 / 1C / PRS 101 / LMG12228)) (UniProt P33883).
T1 sequence (whole entry): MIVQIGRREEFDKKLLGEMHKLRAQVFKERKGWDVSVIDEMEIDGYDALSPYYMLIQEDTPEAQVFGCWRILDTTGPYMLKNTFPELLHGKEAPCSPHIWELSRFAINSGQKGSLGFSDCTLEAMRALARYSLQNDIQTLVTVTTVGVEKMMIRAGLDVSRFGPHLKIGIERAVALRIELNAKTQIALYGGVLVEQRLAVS
The assay is described as follows: Modulation of Pseudomonas aeruginosa lacZ-fused lasI expressed in Escherichia coli DH5alpha co-expressing pBAD-lasR assessed as 3-oxo-C12-AHL-induced effect at 0.39 mM after 3 hrs by beta-galactosidase assay relative to control. The essentials:
(§2)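 E. coli DH5α carrying pSC11 (PlasI-lacZ translational fusion) and pJN105L (PBAD-lasR) was grown overnight in LB with ampicillin (100 μg/ml) and gentamicin (15 μg/ml), then diluted to OD600 0.150. Arabinose (0.2% w/v), 3-oxo-C12-AHL (2 μM) and test compound or DMSO were added. Cultures were shaken 3 h at 37 °C. β-Galactosidase activity was read in Miller units and expressed as % of the solvent sample. Triplicates per biological replicate, repeated at least twice; paired two-tailed t-test.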

For assay [3], the target named is 3-(3-hydroxydecanoyloxy)decanoate synthase (Pseudomonas aeruginosa (strain ATCC 15692 / PAO1 / 1C / PRS 101 / LMG12228)) (UniProt Q51559). The assay is described as follows: Modulation of Pseudomonas aeruginosa lacZ-fused rhlA expressed in Escherichia coli DH5alpha co-expressing Ptac-rhlR assessed as C4-AHL-induced effect at 0.19 mM after 4 hrs by beta-galactosidase assay relative to control. The essentials: (§3)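 rhl reporter: E. coli DH5α carrying pECP61.5 (Ptac-rhlR, PrhlA-lacZ) was grown overnight in LB with ampicillin (100 μg/ml) only, then diluted to OD600 0.150. It was induced with 1 mM IPTG, and 2 μM C4-HSL plus compound or DMSO were added at OD600 1.0. Cultures were shaken 4 h at 37 °C. β-Galactosidase activity was read in Miller units as % of the solvent sample. Triplicates per biological replicate, at least two repeats; paired two-tailed t-test.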

Assay [4] shares this target. The assay is described as follows: Modulation of Pseudomonas aeruginosa lacZ-fused rhlA expressed in Escherichia coli DH5alpha co-expressing Ptac-rhlR assessed as C4-AHL-induced effect at 0.78 mM after 4 hrs by beta-galactosidase assay relative to control. The essentials: as §1
Assay [5] addresses T1, Acyl-homoserine-lactone synthase (Pseudomonas aeruginosa (strain ATCC 15692 / PAO1 / 1C / PRS 101 / LMG12228)). Briefly: Modulation of Pseudomonas aeruginosa lacZ-fused lasI expressed in Escherichia coli DH5alpha co-expressing pBAD-lasR assessed as 3-oxo-C12-AHL-induced effect at 0.58 mM after 3 hrs by beta-galactosidase assay relative to control. The essentials: as §2
For assay [6] the target is unchanged. The assay is described as follows: Modulation of Pseudomonas aeruginosa lacZ-fused lasI expressed in Escherichia coli DH5alpha co-expressing pBAD-lasR assessed as 3-oxo-C12-AHL-induced effect at 0.78 mM after 3 hrs by beta-galactosidase assay relative to control. The essentials: as §2
The target is the same in assay [7]. Briefly: Modulation of Pseudomonas aeruginosa lacZ-fused lasI expressed in Escherichia coli DH5alpha co-expressing pBAD-lasR assessed as 3-oxo-C12-AHL-induced effect at 0.19 mM after 3 hrs by beta-galactosidase assay relative to control. In a few lines:
as §2

Assay [8] concerns the target 3-(3-hydroxydecanoyloxy)decanoate synthase (Pseudomonas aeruginosa (strain ATCC 15692 / PAO1 / 1C / PRS 101 / LMG12228)) (UniProt Q51559). Briefly: Modulation of Pseudomonas aeruginosa lacZ-fused rhlA expressed in Escherichia coli DH5alpha co-expressing Ptac-rhlR assessed as C4-AHL-induced effect at 0.39 mM after 4 hrs by beta-galactosidase assay relative to control. The essentials: as §3

Assay [9] has as its target T1, Acyl-homoserine-lactone synthase (Pseudomonas aeruginosa (strain ATCC 15692 / PAO1 / 1C / PRS 101 / LMG12228)). Briefly: Modulation of Pseudomonas aeruginosa lacZ-fused lasI expressed in Escherichia coli DH5alpha co-expressing pBAD-lasR assessed as 3-oxo-C12-AHL-induced effect at 0.77 mM after 3 hrs by beta-galactosidase assay relative to control. The essentials: as §2

The target in assay [10] is 3-(3-hydroxydecanoyloxy)decanoate synthase (Pseudomonas aeruginosa (strain ATCC 15692 / PAO1 / 1C / PRS 101 / LMG12228)) (UniProt Q51559). Briefly: Modulation of Pseudomonas aeruginosa lacZ-fused rhlA expressed in Escherichia coli DH5alpha co-expressing Ptac-rhlR assessed as C4-AHL-induced effect at 0.77 mM after 4 hrs by beta-galactosidase assay relative to control. The essentials:
as §1

The target in assay [11] is T1, Acyl-homoserine-lactone synthase (Pseudomonas aeruginosa (strain ATCC 15692 / PAO1 / 1C / PRS 101 / LMG12228)). The assay is described as follows: Modulation of Pseudomonas aeruginosa lacZ-fused lasI expressed in Escherichia coli DH5alpha co-expressing pBAD-lasR assessed as 3-oxo-C12-AHL-induced effect at 1.14 mM after 3 hrs by beta-galactosidase assay relative to control. The essentials:
as §2

Assay [12] deals with 3-(3-hydroxydecanoyloxy)decanoate synthase (Pseudomonas aeruginosa (strain ATCC 15692 / PAO1 / 1C / PRS 101 / LMG12228)) (UniProt Q51559). Briefly: Modulation of Pseudomonas aeruginosa lacZ-fused rhlA expressed in Escherichia coli DH5alpha co-expressing Ptac-rhlR assessed as C4-AHL-induced effect at 1.14 mM after 4 hrs by beta-galactosidase assay relative to control. In a few lines:
as §1

The target in assay [13] is T1, Acyl-homoserine-lactone synthase (Pseudomonas aeruginosa (strain ATCC 15692 / PAO1 / 1C / PRS 101 / LMG12228)). Briefly: Modulation of Pseudomonas aeruginosa lacZ-fused lasI expressed in Escherichia coli DH5alpha co-expressing pBAD-lasR assessed as 3-oxo-C12-AHL-induced effect at 0.86 mM after 3 hrs by beta-galactosidase assay relative to control. In a few lines:
as §2

Assay [14] deals with 3-(3-hydroxydecanoyloxy)decanoate synthase (Pseudomonas aeruginosa (strain ATCC 15692 / PAO1 / 1C / PRS 101 / LMG12228)) (UniProt Q51559). The assay is described as follows: Modulation of Pseudomonas aeruginosa lacZ-fused rhlA expressed in Escherichia coli DH5alpha co-expressing Ptac-rhlR assessed as C4-AHL-induced effect at 0.57 mM after 4 hrs by beta-galactosidase assay relative to control. In a few lines:
as §3

Assay [15] has the same target. The assay is described as follows: Modulation of Pseudomonas aeruginosa lacZ-fused rhlA expressed in Escherichia coli DH5alpha co-expressing Ptac-rhlR assessed as C4-AHL-induced effect at 0.29 mM after 4 hrs by beta-galactosidase assay relative to control. In a few lines:
as §3

The target in assay [16] is T1, Acyl-homoserine-lactone synthase (Pseudomonas aeruginosa (strain ATCC 15692 / PAO1 / 1C / PRS 101 / LMG12228)). The assay is described as follows: Modulation of Pseudomonas aeruginosa lacZ-fused lasI expressed in Escherichia coli DH5alpha co-expressing pBAD-lasR at 0.29 to 0.86 mM after 3 hrs by beta-galactosidase assay relative to control. In a few lines: as §2

The target of assay [17] is 3-(3-hydroxydecanoyloxy)decanoate synthase (Pseudomonas aeruginosa (strain ATCC 15692 / PAO1 / 1C / PRS 101 / LMG12228)) (UniProt Q51559). The assay is described as follows: Modulation of Pseudomonas aeruginosa lacZ-fused rhlA expressed in Escherichia coli DH5alpha co-expressing Ptac-rhlR assessed as C4-AHL-induced effect at 0.86 mM after 4 hrs by beta-galactosidase assay relative to control. In a few lines: as §1

In assay [18] the target is T1, Acyl-homoserine-lactone synthase (Pseudomonas aeruginosa (strain ATCC 15692 / PAO1 / 1C / PRS 101 / LMG12228)). The assay is described as follows: Modulation of Pseudomonas aeruginosa lacZ-fused lasI expressed in Escherichia coli DH5alpha co-expressing pBAD-lasR assessed as 3-oxo-C12-AHL-induced effect at 0.29 mM after 3 hrs by beta-galactosidase assay relative to control. In a few lines: as §2

For assay [19] the target is unchanged. The assay is described as follows: Modulation of Pseudomonas aeruginosa lacZ-fused lasI expressed in Escherichia coli DH5alpha co-expressing pBAD-lasR assessed as 3-oxo-C12-AHL-induced effect at 0.57 mM after 3 hrs by beta-galactosidase assay relative to control. In a few lines: as §2

Molecules are shown by their SMILES. Active and inactive are the calls of the source. No cut-off for these calls is given here.

`CCCCCCCCCSC[C@@H]1CCC(=O)N1`: the Activity came out at 108% in [1]; 26% in assay [2]; 95% in [3]; 137% in assay [4]; 18% in [5]; 6% in assay [6]. In addition, the Activity was 72% in assay [7] and 115% in assay [8].
Regarding `CCCCCCCCCSC[C@@H]1CCC(O)N1` (mixture of isomers), the Activity in assay [1] was 100%; in [2], 65%; in assay [3] it was 93%; in [5] it was 57%; in assay [9], 47%; in assay [7], 74%. The values for the Activity in assay [10] and in assay [8] were 99% and 80%, respectively.
Take `CCCSC[C@@H]1CCC(O)N1` (mixture of isomers): the Activity in assay [11] amounted to 11%; in [12], 9%; in assay [13], 31%; in assay [14] it was 138%; in assay [15], 121%; in assay [17] it was 41%. The results for the Activity in assay [18] and in assay [19] were 228% and 115%, respectively. Moreover, the result in assay [16] was inactive.
